Article PMC10734015 (ACS Omega, 2023)
Values after ≈ are worked out from the molar mass of the structure shown. Read-outs that look alike come from different tables or passages of the source.

What was measured:
[1] = test system: anti-mitragynine antibody; assay: Cross-reactivity study by CI-ELISA; type: binding, rabbit; settings: for IC50 values: CI-ELISA, compounds at 0.001–50.0 μg/mL, 4PL fit; for cross-reactivity (%): calculated from IC50 values relative to mitragynine (eq 3)
Method in brief: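 Plates coated overnight (16 h) at 4 °C with mitragynine-OVA at 0.25 μg/mL in PBS pH 7.4, washed three times in PBS, then blocked with 5% (w/v) skimmed blocker. Rabbit polyclonal IgG raised against C22-MG-cBSA was used at 1/1000 v/v in 0.05% Tween 20 and pre-incubated with test compound before transfer to wells. Detection used goat anti-rabbit-HRP at 1/2500 v/v.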

[2] = ELISA with pre-incubation (inhibition method); cited from earlier work
[3] = ELISA with pre-incubation (inhibition method); cited from earlier work; remark: listed apart in the source

Molecule | IC50 values [1] | cross-reactivity (%) [1] | IC50 [2] | IC50 [3]
COC(=O)C1=CO[C@@H](C)[C@@H]2CN3CCc4c([nH]c5ccc(OC)cc45)[C@@H]3C[C@H]12 [aricine] | 9.819 | 1.90% | – | –
CN(C)CCCN1c2ccccc2Sc2ccc(Cl)cc21 [chlorpromazine] | – | – | 0.00058 µg/mL (≈ 0.00182 µM) | –
CC1(C)C(C(=O)OC(C#N)c2cccc(Oc3ccccc3)c2)C1(C)C (centres unmarked) [fenpropathrin] | – | – | – | 0.34 µg/mL (≈ 0.973 µM)
COC(=O)[C@H]1[C@H]2C[C@@H]3c4[nH]c5cc(OC)ccc5c4CCN3C[C@H]2C[C@@H](OC(=O)c2cc(OC)c(OC)c(OC)c2)[C@@H]1OC [reserpine] | 9.889 | 1.89% | – | –
corynantheidine | 1.854 | 10.08% | – | –
